In ChEMBL document CHEMBL1833886, “Synthesis and evaluation of furoxan-based nitric oxide-releasing derivatives of tetrahydroisoquinoline as anticancer and multidrug resistance reversal agents” (Bioorg Med Chem Lett, 2011):
Active and inactive are the calls of the source. No cut-off for these calls is given here.

Tests used:
K562 [1] = experiment: Reversal of P-gp-mediated multidrug-resistance in human K562 cells at 10 uM after 48 hrs by MTT assay relative to adriamycin; format: cell-based
Summary of the method: (§1)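 Cells at 3 × 10⁴/well received graded adriamycin plus test compound (final 10 µM), 48 h at 37 °C, 5% CO2, then MTT read-out at 570 nm. Adriamycin IC50 by Bliss method. Fold reversal = IC50 of adriamycin alone / IC50 with modulator. Student's t test versus no modulator, P < 0.05.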

K562 [2] = experiment: Cytotoxicity against human K562 cells after 48 hrs by MTT assay; format: functional, cell-based; details: K562, 48 h
Summary of the method: (§2)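 K562 and adriamycin-selected K562/A02 cells in RPMI 1640 with 10% fetal calf serum, 37 °C, 5% CO2; kept drug-free >14 days before assay. Log-phase cells at 1 × 10⁵/mL in 96-well plates, exposed to a range of compound concentrations (DMSO stock, final DMSO ≤0.1%) for 48 h. MTT added during last 4 h, formazan in DMSO, read at 570 nm. Duplicate wells, ≥3 experiments. IC50 by Bliss method.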

K562/A02 [3] = experiment: Reversal of P-gp-mediated multidrug-resistance in adriamycin-resistant human K562/A02 cells at 10 uM after 48 hrs by MTT assay relative to adriamycin; format: cell-based; summary of the method: as §1
[4] = Cytotoxicity against adriamycin-resistant human K562/A02 cells after 48 hrs by MTT assay; format: functional, cell-based; details: K562/A02, 48 h; summary of the method: as §2
K562/A02 [5] = experiment: Induction of NO production in adriamycin-resistant human K562/A02 cells at 10 uM after 24 hrs by Griess assay; format: functional, cell-based
Summary of the method: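 K562/A02 cells (5 × 10⁶ per well) exposed in triplicate to 10 µM compound for 24 h, harvested and lysed. Lysates mixed with Griess reagent 30–300 min, absorbance at 570 nm. Nitrite/nitrate quantified against sodium nitrate standard curve; diluent-treated cells as background control. Mean SD of three separate experiments.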

K562/A02 [6] = experiment: Inhibition of P-gp-mediated rhodamine-123 uptake in adriamycin-resistant human K562/A02 cells assessed as rhodamine-123 accumulation at 10 uM after 60 mins by flow cytometry; format: cell-based
Summary of the method: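 Rhodamine123 uptake in K562/A02 cells followed by fluorescence after treatment with 10 µM (final) modulator; verapamil group as reference, untreated control. Intracellular rhodamine123 read from a rhodamine123 standard curve, fluorescence taken as relative concentration. Student's t test, P < 0.05.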

Row | SMILES | fold change (FC) (K562 [1]) | IC50 (K562 [2]) | fold change (FC) (K562/A02 [3]) | IC50 [4] | Activity (K562/A02 [5]) | inhibition (K562/A02 [6])
1 | COc1ccc(CC2c3cc(OC)c(OC)cc3CCN2C(=O)CCC(=O)OCCCCCCOc2no[n+]([O-])c2S(=O)(=O)c2ccccc2)cc1OC (stereo not given) | 1.35 | 1.65 µM | 1.96 | 12.5 µM | – | –
2 | COc1cc2c(cc1OC)CN(C(=O)CCC(=O)OCCOc1no[n+]([O-])c1S(=O)(=O)c1ccccc1)CC2 | 1.34 | 1.15 µM | 10.7 | 12.7 µM | – | –
3 | COc1cc2c(cc1OC)CN(C(=O)CCC(=O)OCC#CCOc1no[n+]([O-])c1S(=O)(=O)c1ccccc1)CC2 | 1.65 | 0.901 µM | 10.1 | 8.08 µM | – | –
4 | COc1cc2c(cc1OC)C(Cc1cccc3ccccc13)N(C(=O)CCC(=O)OCCOc1no[n+]([O-])c1S(=O)(=O)c1ccccc1)CC2 (stereo not given) | 1.59 | 1.03 µM | 2.02 | 9.98 µM | – | –
5 | COc1cccc2c1C(=O)c1c(O)c3c(c(O)c1C2=O)C[C@@](O)(C(=O)CO)C[C@@H]3O[C@H]1C[C@H](N)[C@H](O)[C@H](C)O1 [DOXORUBICIN] | – | – | – | 17.8 µM | – | –
6 | COc1cc2c(cc1OC)C(Cc1cccc3ccccc13)N(C(=O)CCC(=O)OCCCCOc1no[n+]([O-])c1S(=O)(=O)c1ccccc1)CC2 (stereo not given) | 1.47 | 1 µM | 17.4 | 12.2 µM | Active | Active
7 | COc1cc2c(cc1OC)CN(C(=O)CCC(=O)OCCCCCCOc1no[n+]([O-])c1S(=O)(=O)c1ccccc1)CC2 | 1.09 | 1.73 µM | 3.2 | 14.6 µM | – | –
8 | COc1cc2c(cc1OC)C(COc1ccccc1)N(C(=O)CCC(=O)OCCCCCCOc1no[n+]([O-])c1S(=O)(=O)c1ccccc1)CC2 (stereo not given) | 1.2 | 1.79 µM | 3.15 | 13.5 µM | – | –
9 | COc1ccc(CC2c3cc(OC)c(OC)cc3CCN2C(=O)CCC(=O)OCCCCOc2no[n+]([O-])c2S(=O)(=O)c2ccccc2)cc1OC (stereo not given) | 1.1 | 1.93 µM | 1.88 | 13 µM | – | –
10 | COc1ccc(CC2c3cc(OC)c(OC)cc3CCN2C(=O)CCC(=O)OCCOc2no[n+]([O-])c2S(=O)(=O)c2ccccc2)cc1OC (stereo not given) | 1.47 | 1.09 µM | 21.3 | 11.3 µM | Active | Active
11 | COc1cc2c(cc1OC)C(Cc1cccc3ccccc13)N(C(=O)CCC(=O)OCCCCCCOc1no[n+]([O-])c1S(=O)(=O)c1ccccc1)CC2 (stereo not given) | 1.35 | 1.6 µM | 5.05 | 12.3 µM | – | –
12 | COc1ccc(CCN(C)CCCC(C#N)(c2ccc(OC)c(OC)c2)C(C)C)cc1OC (stereo not given) | 0.96 | – | 17.4 | – | – | –
13 | COc1cc2c(cc1OC)C(COc1ccccc1)N(C(=O)CCC(=O)OCCOc1no[n+]([O-])c1S(=O)(=O)c1ccccc1)CC2 (stereo not given) | 1.54 | 1.45 µM | 10.7 | 10.8 µM | – | –
14 | COc1cc2c(cc1OC)CN(C(=O)CCC(=O)OCCCCOc1no[n+]([O-])c1S(=O)(=O)c1ccccc1)CC2 | 1.5 | 1.56 µM | 1.85 | 11.8 µM | – | –
15 | COc1cc2c(cc1OC)C(COc1ccccc1)N(C(=O)CCC(=O)OCC#CCOc1no[n+]([O-])c1S(=O)(=O)c1ccccc1)CC2 (stereo not given) | 1.73 | 0.892 µM | 1.73 | 6.36 µM | – | –
16 | COc1cc2c(cc1OC)C(COc1ccccc1)N(C(=O)CCC(=O)OCCCCOc1no[n+]([O-])c1S(=O)(=O)c1ccccc1)CC2 (stereo not given) | 1.06 | 1.5 µM | 1.68 | 17.5 µM | – | –
17 | COc1ccc(CC2c3cc(OC)c(OC)cc3CCN2C(=O)CCC(=O)OCC#CCOc2no[n+]([O-])c2S(=O)(=O)c2ccccc2)cc1OC (stereo not given) | 1.65 | 0.905 µM | 5.65 | 8.05 µM | – | –
18 | COc1cc2c(cc1OC)C(Cc1cccc3ccccc13)N(C(=O)CCC(=O)OCC#CCOc1no[n+]([O-])c1S(=O)(=O)c1ccccc1)CC2 (stereo not given) | 1.86 | 0.875 µM | 32 | 7.5 µM | Active | Active
19 | CCCCCCCCN/C(=N/C#N)N1CCc2cc(OC)c(OC)cc2C1Cc1ccc(OC)c(OC)c1 (stereo not given) | – | – | – | > 500 µM | inactive | –
